Experimental data published in ChEMBL document CHEMBL3526013, “Cannabinoid type 1 receptor antagonists modulate transport activity of multidrug resistance-associated proteins MRP1, MRP2, MRP3, and MRP4” (Drug Metab Dispos, 2011).

Legend:
[1] = biological target: T1, MRP4 (ABCC4) (Homo sapiens, UniProt O15439); test: Inhibition of MRP4-mediated E2-17betaG transport in human MRP4 expressing HEK293 cells at 12 uM during 5 mins; format: ADME, cell-based; settings: probe E2-17betaG
T1 sequence (O15439 whole entry): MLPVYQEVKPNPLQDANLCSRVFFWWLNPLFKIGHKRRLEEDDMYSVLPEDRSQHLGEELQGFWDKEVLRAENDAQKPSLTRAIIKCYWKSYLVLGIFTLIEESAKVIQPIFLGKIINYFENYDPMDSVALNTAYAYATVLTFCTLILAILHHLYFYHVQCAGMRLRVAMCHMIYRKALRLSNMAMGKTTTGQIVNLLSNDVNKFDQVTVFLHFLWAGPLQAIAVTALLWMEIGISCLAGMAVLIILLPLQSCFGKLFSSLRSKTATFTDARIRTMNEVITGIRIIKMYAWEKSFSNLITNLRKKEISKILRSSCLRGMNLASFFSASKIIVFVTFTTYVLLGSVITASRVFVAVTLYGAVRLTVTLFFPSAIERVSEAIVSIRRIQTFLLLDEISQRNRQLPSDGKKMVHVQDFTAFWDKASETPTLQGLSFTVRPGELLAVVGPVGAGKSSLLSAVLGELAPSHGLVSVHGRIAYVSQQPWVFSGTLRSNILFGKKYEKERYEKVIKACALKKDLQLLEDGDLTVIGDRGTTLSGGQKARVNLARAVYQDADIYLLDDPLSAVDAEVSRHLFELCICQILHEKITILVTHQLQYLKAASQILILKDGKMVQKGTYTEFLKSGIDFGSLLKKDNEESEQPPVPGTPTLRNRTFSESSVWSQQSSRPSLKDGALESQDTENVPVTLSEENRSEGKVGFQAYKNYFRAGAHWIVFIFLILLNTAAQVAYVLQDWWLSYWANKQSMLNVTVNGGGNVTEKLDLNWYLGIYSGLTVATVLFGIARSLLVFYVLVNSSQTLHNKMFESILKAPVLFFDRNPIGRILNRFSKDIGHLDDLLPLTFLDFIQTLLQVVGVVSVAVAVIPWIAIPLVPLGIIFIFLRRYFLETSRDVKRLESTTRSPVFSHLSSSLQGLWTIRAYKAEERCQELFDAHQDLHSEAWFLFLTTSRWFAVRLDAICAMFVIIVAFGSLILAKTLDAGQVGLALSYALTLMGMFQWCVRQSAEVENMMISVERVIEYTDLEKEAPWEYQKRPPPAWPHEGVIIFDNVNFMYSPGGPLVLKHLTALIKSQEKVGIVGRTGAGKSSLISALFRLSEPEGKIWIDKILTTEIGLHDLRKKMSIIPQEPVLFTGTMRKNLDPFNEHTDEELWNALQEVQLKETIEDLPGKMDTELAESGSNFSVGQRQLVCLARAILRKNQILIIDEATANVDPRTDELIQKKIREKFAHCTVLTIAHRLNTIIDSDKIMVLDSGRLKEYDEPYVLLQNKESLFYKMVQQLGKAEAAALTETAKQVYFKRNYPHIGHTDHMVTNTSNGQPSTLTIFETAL
In short: (§1)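 MRP4-expressing HEK293 inside-out vesicles (baculovirus transduction). 7.5 μg protein with 4 mM ATP, 10 mM MgCl2 in TS buffer and 0.12 μM [3H]E2-17βG, 5 min at 37°C. Filter-bound radioactivity counted; AMP control subtracted for ATP-dependent uptake. Nominal 10/100 μM antagonist, actual concentrations by LC-MS/MS. Percent of untreated, three independent experiments.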

[2] = biological target: T2, ATP-binding cassette sub-family C member 2 (Homo sapiens, UniProt Q92887); test: Induction of MRP2-mediated E2-17betaG transport in human MRP2 expressing HEK293 cells at 12 uM during 5 mins; format: ADME, cell-based; settings: hek293, 5 min
T2 sequence (Q92887 whole entry): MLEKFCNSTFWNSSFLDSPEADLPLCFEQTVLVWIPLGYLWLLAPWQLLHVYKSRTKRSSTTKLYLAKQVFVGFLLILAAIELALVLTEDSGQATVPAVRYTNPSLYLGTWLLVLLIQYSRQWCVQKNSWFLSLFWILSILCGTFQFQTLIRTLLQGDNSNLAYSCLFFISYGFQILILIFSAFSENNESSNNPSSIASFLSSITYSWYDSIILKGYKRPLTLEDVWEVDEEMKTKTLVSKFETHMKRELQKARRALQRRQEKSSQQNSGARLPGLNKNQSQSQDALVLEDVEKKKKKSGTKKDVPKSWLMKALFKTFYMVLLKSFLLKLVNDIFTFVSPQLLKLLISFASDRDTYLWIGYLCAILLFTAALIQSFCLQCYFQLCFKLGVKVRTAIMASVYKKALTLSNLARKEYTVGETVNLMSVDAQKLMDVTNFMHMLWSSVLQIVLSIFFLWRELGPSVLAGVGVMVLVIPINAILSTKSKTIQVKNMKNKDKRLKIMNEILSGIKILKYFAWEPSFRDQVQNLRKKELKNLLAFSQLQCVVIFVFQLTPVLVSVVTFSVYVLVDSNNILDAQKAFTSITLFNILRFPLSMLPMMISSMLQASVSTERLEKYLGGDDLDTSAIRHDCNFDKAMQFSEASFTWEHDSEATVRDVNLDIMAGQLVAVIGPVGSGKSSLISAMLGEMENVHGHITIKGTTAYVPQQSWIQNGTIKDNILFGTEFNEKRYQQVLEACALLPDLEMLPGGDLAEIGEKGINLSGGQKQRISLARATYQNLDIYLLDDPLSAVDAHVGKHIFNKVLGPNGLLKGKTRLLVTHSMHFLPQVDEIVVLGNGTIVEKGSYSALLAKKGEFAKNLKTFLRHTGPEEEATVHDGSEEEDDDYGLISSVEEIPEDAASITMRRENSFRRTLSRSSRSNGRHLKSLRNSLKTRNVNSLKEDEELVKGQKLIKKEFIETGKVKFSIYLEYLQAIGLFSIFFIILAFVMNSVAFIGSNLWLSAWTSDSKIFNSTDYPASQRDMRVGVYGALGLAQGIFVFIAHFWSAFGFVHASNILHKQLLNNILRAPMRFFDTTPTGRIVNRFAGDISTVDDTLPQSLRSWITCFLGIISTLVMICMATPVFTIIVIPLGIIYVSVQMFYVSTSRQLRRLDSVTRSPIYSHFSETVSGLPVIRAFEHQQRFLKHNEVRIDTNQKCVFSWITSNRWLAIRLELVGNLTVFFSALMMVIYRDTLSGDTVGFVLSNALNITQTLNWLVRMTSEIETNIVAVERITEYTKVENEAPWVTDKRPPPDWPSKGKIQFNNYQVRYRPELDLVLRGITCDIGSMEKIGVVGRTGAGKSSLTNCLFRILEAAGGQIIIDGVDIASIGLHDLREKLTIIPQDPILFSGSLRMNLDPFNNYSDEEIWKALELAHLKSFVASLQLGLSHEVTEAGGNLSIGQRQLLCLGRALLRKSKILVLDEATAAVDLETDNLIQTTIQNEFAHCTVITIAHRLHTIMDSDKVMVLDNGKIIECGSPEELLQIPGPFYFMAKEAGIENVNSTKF
In short: (§2)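 Inside-out membrane vesicles from HEK293 cells transduced with MRP2 baculovirus (sodium butyrate 5 mM added at 24 h, harvested day 3). 7.5 μg vesicles in TS buffer (pH 7.4) with 4 mM ATP, 10 mM MgCl2, 20 μM [3H]E2-17βG, 5 min at 37°C. Rapid filtration and scintillation counting; AMP values subtracted. Nominal 10 and 100 μM antagonist, actual levels measured by LC-MS/MS. Untreated set at 100%. Three independent experiments.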

[3] = biological target: T3, ATP-binding cassette sub-family C member 4 (Homo sapiens, UniProt O15439); test: Noncompetitive inhibition of MRP4-mediated E2-17betaG transport in human MRP4 expressing HEK293 cells by Dixon plot; format: ADME, cell-based
T3 sequence (O15439 whole entry): T1 sequence (O15439 whole entry)

[4] = biological target: MRP1 (ABCC1) (Homo sapiens, UniProt P33527); test: Inhibition of MRP1-mediated E2-17betaG transport in human MRP1 expressing HEK293 cells at 12 uM during 5 mins; format: ADME, cell-based; settings: probe E2-17betaG
MRP1 (ABCC1), sequence (P33527 whole entry): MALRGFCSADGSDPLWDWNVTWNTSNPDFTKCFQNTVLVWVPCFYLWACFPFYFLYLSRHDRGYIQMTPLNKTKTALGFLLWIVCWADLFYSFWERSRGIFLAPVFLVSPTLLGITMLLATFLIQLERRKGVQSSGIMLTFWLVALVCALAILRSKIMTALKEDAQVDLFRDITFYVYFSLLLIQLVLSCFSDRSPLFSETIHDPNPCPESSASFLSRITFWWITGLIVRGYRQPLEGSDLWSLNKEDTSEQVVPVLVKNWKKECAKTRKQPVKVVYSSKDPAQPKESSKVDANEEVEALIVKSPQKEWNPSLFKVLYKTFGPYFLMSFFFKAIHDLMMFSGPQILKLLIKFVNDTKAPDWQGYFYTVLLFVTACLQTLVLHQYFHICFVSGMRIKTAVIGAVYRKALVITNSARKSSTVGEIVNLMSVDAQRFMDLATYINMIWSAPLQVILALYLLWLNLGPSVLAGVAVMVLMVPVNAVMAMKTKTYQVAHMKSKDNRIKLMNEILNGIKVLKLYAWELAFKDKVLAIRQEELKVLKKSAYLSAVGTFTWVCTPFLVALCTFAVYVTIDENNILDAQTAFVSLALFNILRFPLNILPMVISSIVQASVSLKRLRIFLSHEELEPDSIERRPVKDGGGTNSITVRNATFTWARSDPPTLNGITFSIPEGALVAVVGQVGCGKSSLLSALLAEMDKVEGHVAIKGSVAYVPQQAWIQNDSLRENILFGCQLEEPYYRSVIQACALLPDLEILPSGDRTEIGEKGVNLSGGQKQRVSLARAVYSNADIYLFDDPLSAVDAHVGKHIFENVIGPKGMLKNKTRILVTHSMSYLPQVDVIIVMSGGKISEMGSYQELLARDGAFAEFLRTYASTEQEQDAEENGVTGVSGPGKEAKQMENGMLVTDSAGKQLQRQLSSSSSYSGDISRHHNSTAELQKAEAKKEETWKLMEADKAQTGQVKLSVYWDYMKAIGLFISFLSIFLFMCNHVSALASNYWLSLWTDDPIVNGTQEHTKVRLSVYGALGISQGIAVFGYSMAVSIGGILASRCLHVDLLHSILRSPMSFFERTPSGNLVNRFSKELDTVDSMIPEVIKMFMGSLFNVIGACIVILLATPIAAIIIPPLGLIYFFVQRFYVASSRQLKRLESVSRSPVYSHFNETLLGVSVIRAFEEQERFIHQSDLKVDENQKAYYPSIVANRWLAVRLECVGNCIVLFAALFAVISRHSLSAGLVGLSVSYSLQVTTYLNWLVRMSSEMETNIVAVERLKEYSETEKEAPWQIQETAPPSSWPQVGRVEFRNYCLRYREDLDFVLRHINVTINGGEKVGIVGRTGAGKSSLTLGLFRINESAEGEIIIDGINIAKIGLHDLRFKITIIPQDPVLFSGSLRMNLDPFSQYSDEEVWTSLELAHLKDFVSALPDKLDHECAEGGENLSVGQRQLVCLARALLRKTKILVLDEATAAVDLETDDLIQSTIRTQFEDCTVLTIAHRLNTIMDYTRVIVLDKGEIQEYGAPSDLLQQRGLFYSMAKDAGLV
In short: (§3)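 Inside-out membrane vesicles from MRP1-baculovirus-transduced HEK293 cells. 7.5 μg vesicles in TS buffer, 4 mM ATP, 10 mM MgCl2, 0.16 μM [3H]E2-17βG, 5 min at 37°C. Stopped on ice, then rapid filtration and scintillation counting. ATP minus AMP uptake taken as net. Nominal 10 or 100 μM antagonist, actual levels by LC-MS/MS. Expressed as % of untreated. Three independent experiments.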

[5] = Retention time of the compound by LC-MS/MS method; format: physicochemical
In short: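 Reaction mix without radiolabel, AMP condition, with 7.5 μg eYFP vesicles. Supernatant after 16,000–20,000g spin diluted in 50% acetonitrile/0.1% TFA. Gradient of 0.1% TFA water/acetonitrile, 50→90% B over 5 min. Electrospray triple quadrupole. Duplicates, at least three experiments.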

[6] = biological target: ATP-binding cassette sub-family C member 3 (Homo sapiens, UniProt O15438); test: Inhibition of MRP3-mediated E2-17betaG transport in human MRP3 expressing HEK293 cells in presence of 15 uM E2-17betaG; format: ADME, cell-based
ATP-binding cassette sub-family C member 3, sequence (O15438 whole entry): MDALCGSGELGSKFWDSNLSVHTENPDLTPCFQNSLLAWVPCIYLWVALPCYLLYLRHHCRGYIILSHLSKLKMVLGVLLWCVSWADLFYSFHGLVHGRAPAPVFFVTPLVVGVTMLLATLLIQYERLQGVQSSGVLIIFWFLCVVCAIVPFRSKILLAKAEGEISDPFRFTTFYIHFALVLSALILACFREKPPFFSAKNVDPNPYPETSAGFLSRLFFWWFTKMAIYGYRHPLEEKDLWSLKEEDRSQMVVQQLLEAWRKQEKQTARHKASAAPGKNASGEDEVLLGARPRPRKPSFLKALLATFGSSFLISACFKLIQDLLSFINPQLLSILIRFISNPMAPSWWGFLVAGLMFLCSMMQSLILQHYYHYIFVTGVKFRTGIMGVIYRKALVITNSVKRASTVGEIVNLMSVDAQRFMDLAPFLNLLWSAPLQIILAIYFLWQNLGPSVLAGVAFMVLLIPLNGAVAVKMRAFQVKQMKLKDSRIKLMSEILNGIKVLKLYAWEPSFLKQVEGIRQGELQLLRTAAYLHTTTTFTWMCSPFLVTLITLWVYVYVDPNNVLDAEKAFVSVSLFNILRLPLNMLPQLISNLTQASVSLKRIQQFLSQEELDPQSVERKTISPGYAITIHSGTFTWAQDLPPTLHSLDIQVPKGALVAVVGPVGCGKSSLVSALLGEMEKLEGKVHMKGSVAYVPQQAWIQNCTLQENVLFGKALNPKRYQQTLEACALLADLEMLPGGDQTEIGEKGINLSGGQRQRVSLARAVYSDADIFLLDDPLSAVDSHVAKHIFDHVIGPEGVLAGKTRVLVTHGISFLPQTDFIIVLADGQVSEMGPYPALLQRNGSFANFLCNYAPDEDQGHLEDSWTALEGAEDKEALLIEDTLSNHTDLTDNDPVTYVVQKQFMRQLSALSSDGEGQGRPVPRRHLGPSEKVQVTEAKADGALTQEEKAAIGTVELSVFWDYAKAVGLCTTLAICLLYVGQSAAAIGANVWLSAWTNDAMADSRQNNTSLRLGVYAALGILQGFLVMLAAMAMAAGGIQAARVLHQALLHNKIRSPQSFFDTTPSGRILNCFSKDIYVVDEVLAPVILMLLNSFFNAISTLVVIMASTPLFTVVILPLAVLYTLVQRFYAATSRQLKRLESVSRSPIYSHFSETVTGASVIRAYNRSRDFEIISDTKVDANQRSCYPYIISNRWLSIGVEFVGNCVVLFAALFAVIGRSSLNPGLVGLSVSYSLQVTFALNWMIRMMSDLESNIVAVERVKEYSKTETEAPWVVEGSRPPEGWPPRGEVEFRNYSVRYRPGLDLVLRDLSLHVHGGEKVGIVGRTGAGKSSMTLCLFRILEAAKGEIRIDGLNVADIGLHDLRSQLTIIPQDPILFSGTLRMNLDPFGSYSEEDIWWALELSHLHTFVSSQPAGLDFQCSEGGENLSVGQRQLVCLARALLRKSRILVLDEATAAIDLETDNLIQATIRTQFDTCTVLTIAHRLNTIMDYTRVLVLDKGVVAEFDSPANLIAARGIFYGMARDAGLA
In short: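 Vesicles from MRP3-transduced HEK293 cells. 7.5 μg in TS buffer with 4 mM ATP and 10 mM MgCl2, substrate [3H]E2-17βG at 15 μM, with antagonists at high concentrations. Incubated at 37°C, filtered and counted. ATP-dependent uptake calculated by AMP subtraction.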

[7] = biological target: T4, Multidrug resistance-associated protein 1 (Homo sapiens, UniProt P33527); test: Inhibition of MRP1-mediated E2-17betaG transport in human MRP1 expressing HEK293 cells in presence of 0.16 to 5 uM E2-17betaG
T4 sequence (P33527 whole entry): as the sequence (P33527 whole entry) above

[8] = biological target: T3, ATP-binding cassette sub-family C member 4; test: Inhibition of MRP4-mediated E2-17betaG transport in human MRP4 expressing HEK293 cells in presence of 0.1 to 1 uM E2-17betaG
[9] = biological target: T2, ATP-binding cassette sub-family C member 2; test: Induction of MRP2-mediated E2-17betaG transport in human MRP2 expressing HEK293 cells at 0.7 to 1.3 uM during 5 mins; format: ADME, cell-based; settings: hek293, 5 min; in short: as §2
[10] = biological target: T3, ATP-binding cassette sub-family C member 4; test: Inhibition of MRP4-mediated E2-17betaG transport in human MRP4 expressing HEK293 cells at 1 to 3 uM during 5 mins; format: ADME, cell-based; settings: hek293, 5 min; in short: as §1
[11] = biological target: T2, ATP-binding cassette sub-family C member 2; test: Induction of MRP2-mediated E2-17betaG transport in human MRP2 expressing HEK293 cells at 1 to 3 uM during 5 mins; format: ADME, cell-based; settings: hek293, 5 min; in short: as §2
[12] = biological target: T4, Multidrug resistance-associated protein 1; test: Inhibition of MRP1-mediated E2-17betaG transport in human MRP1 expressing HEK293 cells at 1 to 3 uM during 5 mins; format: ADME, cell-based; settings: hek293, 5 min; in short: as §3
[13] = biological target: T4, Multidrug resistance-associated protein 1; test: Inhibition of MRP1-mediated E2-17betaG transport in human MRP1 expressing HEK293 cells at 33 uM during 5 min; format: ADME, cell-based; settings: hek293, 5 min
In short: (§4)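 Inside-out membrane vesicles from HEK293 cells transduced with MRP baculovirus (5 mM butyrate at 24 h, harvested day 3). Reaction: 7.5 µg vesicles in TS buffer pH 7.4 with 4 mM ATP, 10 mM MgCl2 and [3H]E2-17βG, 37°C for 5 min. E2-17βG was 0.16 µM (MRP1), 20 µM (MRP2) or 0.12 µM (MRP4). Uptake was read by rapid filtration and scintillation counting. ATP-dependent uptake was taken as ATP minus AMP values, with drug-free uptake set at 100%. Nominal 10 or 100 µM antagonist; actual concentration measured by LC-MS/MS. Three independent experiments.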

[14] = biological target: T2, ATP-binding cassette sub-family C member 2; test: Induction of MRP2-mediated E2-17betaG transport in human MRP2 expressing HEK293 cells at 33 uM during 5 mins; format: ADME, cell-based; settings: hek293, 5 min; in short: as §4
[15] = biological target: T3, ATP-binding cassette sub-family C member 4; test: Inhibition of MRP4-mediated E2-17betaG transport in human MRP4 expressing HEK293 cells at 33 uM during 5 mins; format: ADME, cell-based; settings: hek293, 5 min; in short: as §4
[16] = system: Rattus norvegicus; test: Attenuation of CP55940-induced hypotension in iv dosed rat; format: functional
In short: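 Male normotensive anaesthetized Wistar rats; antagonist given i.v. at several doses (n=2 per dose) 10 min before CP55,940 0.1 mg/kg i.v. Hypotension develops within 1 min; lowest blood pressure taken as the hypotensive effect. ED50 is the dose inhibiting the CP55,940 hypotensive effect by 50%, calculated from the linear part of the percentage dose-response curve.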

Retention_time [5]	inhibition (INH) [10]	Activity [11]	inhibition (INH) [12]	Compound	Activity [9]	also measured
4 min	Not Active	349%	Not Active	C/N=C(\NS(=O)(=O)N1CCSCC1)N1CC(c2ccccc2)C(c2ccc(Cl)cc2)=N1 (configuration not stated)	256%	–
2.6 min	Not Active	Not Active	Not Active	CN=C(NS(=O)(=O)N1CCS(=O)(=O)CC1)N1CC(c2ccccc2)C(c2ccc(Cl)cc2)=N1 (configuration not stated)	–	–

More lines, now with the values behind:

Compound	Retention_time [5]	inhibition (INH) [10]	Activity [11]	inhibition (INH) [12]	Activity [9]	also measured
CCN(C)S(=O)(=O)NC(=NC)N1CC(c2ccccc2)C(c2ccc(Cl)cc2)=N1 (configuration not stated)	3.8 min	–	–	–	–	inhibition at 5 min, 12 µM [1]: -72%; Activity [2]: 543%; Ki [3]: 7 µM; inhibition at 5 min, 12 µM [4]: -34%; inhibition (INH) [6]: Active; inhibition (INH) [7]: Active; inhibition (INH) [8]: Active
CNC(=NS(=O)(=O)N1CCCCCCC1)N1CC(c2ccccc2)C(c2ccc(Cl)cc2)=N1 (configuration not stated)	5.4 min	Not Active	349%	Not Active	256%	–
C/N=C(\NS(=O)(=O)N(C)C)N1CC(c2ccccc2)C(c2ccc(Cl)cc2)=N1 (configuration not stated)	3.2 min	–	–	–	–	inhibition (INH) [13]: Active; Activity [14]: 543%; inhibition (INH) [15]: Active; ED50 [16]: > 0.3 mg/kg
